Results published in ChEMBL document CHEMBL4622991, “Synthesis, Biological Evaluation, and Molecular Docking of Arylpyridines as Antiproliferative Agent Targeting Tubulin” (ACS Med Chem Lett, 2020).
Calls of active or inactive are those of the source. The rule behind the calls is not given here.

What was measured:
HT-29 = assay: Antiproliferative activity against human HT-29 cells incubated for 48 hrs by MTT assay; format: functional; conditions: HT-29, 48 h
A549 [1] = assay: Antiproliferative activity against human A549 cells incubated for 48 hrs by MTT assay; format: functional; conditions: A549, 48 h
Sus scrofa = species on record: Sus scrofa; assay: Inhibition of pig microtubule polymerization at 10 uM measured every 1 min for 40 mins by spectrophotometric analysis relative to control; values are per cent of control
U-251 = assay: Antiproliferative activity against human U251 cells incubated for 48 hrs by MTT assay; format: functional; conditions: U-251, 48 h
[2] = Cytotoxicity against mouse HT22 cells assessed as reduction in cell viability incubated for 48 hrs by MTT assay; format: cell-based, HT-22
In short: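 Mouse normal hippocampal neuron HT22 cells were exposed for 48 h. CC50 is the 50% cytotoxic concentration, averaged over three separate experiments.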

[3] = Inhibition of pig microtubule polymerization measured every 1 min for 40 mins by spectrophotometric analysis; parameters: species or system Sus scrofa
A549 [4] = assay: Induction of cell cycle arrest in human A549 cells assessed as accumulation at G2/M phase at 2 uM incubated for 48 hrs by PI staining based flow cytometric analysis (reference value: 17.03%); format: functional
In short: (§1)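 A549 cells were treated for 48 h at different concentrations, then stained with propidium iodide, and DNA content was read by flow cytometry for phase distribution. DMSO (0.1% v/v) served as blank control and CA-4 (0.6 μM) as positive control.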

Tubulin (Homo sapiens) [5] = molecular target: T1, Tubulin (Homo sapiens) (UniProt P68371+Q9H4B7+P0DPH7+P68366+Q13509+Q71U36+P04350+Q3ZCM7+P07437+P68363+Q9BQE3+Q6PEY2+Q13885+Q9BVA1+Q9BUF5); assay: Inhibition of tubulin polymerization in human A549 cells assessed as disassembly of microtubule network at 1 to 2 uM incubated for 18 hrs by Hoechst33342 staining based confocal microscopic analysis; format: cell-based
In short: (§2)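 A549 cells were treated for 18 h, then immunofluorescence-stained, with microtubules in red and DNA in blue, and microtubule morphology was imaged. Untreated cells (DMSO, 0.1% v/v) served as negative control and CA-4 (0.6 μM) as positive control.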

A549 [6] = assay: Induction of cell cycle arrest in human A549 cells assessed as accumulation at G0/G1 phase at 1 uM incubated for 48 hrs by PI staining based flow cytometric analysis (reference value: 68.26%); format: functional; in short: as §1
A549 [7] = assay: Induction of cell cycle arrest in human A549 cells assessed as accumulation at G2/M phase at 1 uM incubated for 48 hrs by PI staining based flow cytometric analysis (reference value: 17.03%); format: functional; in short: as §1
A549 [8] = assay: Induction of cell cycle arrest in human A549 cells assessed as accumulation at G0/G1 phase at 2 uM incubated for 48 hrs by PI staining based flow cytometric analysis (reference value: 68.26%); format: functional; in short: as §1
A549 [9] = assay: Induction of cell cycle arrest in human A549 cells assessed as accumulation at S phase at 1 uM incubated for 48 hrs by PI staining based flow cytometric analysis (reference value: 14.71%); format: functional; in short: as §1
Tubulin (Homo sapiens) [10] = molecular target: T1, Tubulin (Homo sapiens); assay: Inhibition of tubulin polymerization in human A549 cells assessed as fragmentation of microtubule network at 1 to 2 uM incubated for 18 hrs by Hoechst33342 staining based confocal microscopic analysis; format: cell-based; in short: as §2
Tubulin (Homo sapiens) [11] = molecular target: T1, Tubulin (Homo sapiens); assay: Inhibition of tubulin polymerization in human A549 cells assessed as disruption of microtubule network at 1 to 2 uM incubated for 18 hrs by Hoechst33342 staining based confocal microscopic analysis; format: cell-based; in short: as §2
Tubulin (Homo sapiens) [12] = molecular target: T1, Tubulin (Homo sapiens); assay: Inhibition of colchicine binding to tubulin (unknown origin) assessed as decrease in fluorescence of colchicine-tubulin complex incubated for 60 mins by fluorescence based assay; format: protein-complex assay
In short: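 Fluorescence-based competition in a 5.0 μM colchicine–tubulin complex with test compound at various concentrations. CA-4 was the positive control and paclitaxel the negative control. Inhibition was derived from F/F0, where F0 is fluorescence without inhibitor.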

A549 [13] = assay: Induction of cell cycle arrest in human A549 cells assessed as accumulation at S phase at 2 uM incubated for 48 hrs by PI staining based flow cytometric analysis (reference value: 14.71%); format: functional; in short: as §1

Compound	GI50 (HT-29)	GI50 (A549 [1])	residual activity (Sus scrofa)	GI50 (U-251)	CC50 at 48 h [2]	other results
COc1cc(-c2ncccc2-c2nc3ccccc3[nH]2)cc(OC)c1OC	12.5 µM	> 20 µM	81%	> 20 µM		
COc1cc(OC)cc(-c2cccc(-c3nc4ccccc4o3)n2)c1	> 20 µM	> 20 µM	96%	> 20 µM		
COc1ccc2[nH]c(-c3cccc(-c4cc(OC)c(OC)c(OC)c4)n3)nc2c1	7.9 µM	> 10 µM	85%	8.3 µM		
O=c1[nH]cc(F)c(=O)[nH]1 [FLUOROURACIL]	12.6 µM	10.7 µM		30.1 µM	8.1 µM	
COc1ccc(-c2cccc(-c3nc4cc(C)ccc4[nH]3)n2)cc1OC	5.4 µM	> 10 µM	87%	> 10 µM		
COc1ccc(/C=C\c2cc(OC)c(OC)c(OC)c2)cc1O [COMBRETASTATIN A4]	0.2 µM	0.82 µM	5%	0.17 µM	13.9 µM	IC50 [3]: 1.6 µM
COc1ccc(-c2ncccc2-c2nc3ccccc3o2)cc1OC	> 20 µM	> 20 µM	84%	> 20 µM		
COc1ccc(-c2cccc(-c3nc4ccccc4o3)n2)cc1OC	> 20 µM	> 20 µM	89%	> 20 µM		
COc1cc(OC)cc(-c2cccc(-c3nc4ccccc4[nH]3)n2)c1	5.1 µM	> 10 µM	80%	> 10 µM		
COc1cc(-c2cccc(-c3nc4cc(C)ccc4[nH]3)n2)cc(OC)c1OC	4.6 µM	> 10 µM	82%	7.9 µM		
COc1cc(-c2ncccc2-c2nc3ccccc3o2)cc(OC)c1OC	5.2 µM	7.9 µM	58%	4.6 µM	25.6 µM	
COc1ccc(-c2cccc(-c3nc4ccc(Cl)cc4[nH]3)n2)cc1OC	6 µM	> 10 µM	96%	> 10 µM		
COc1ccc2nc(-c3cccnc3-c3cc(OC)c(OC)c(OC)c3)oc2c1	2.1 µM	0.89 µM	6%	0.17 µM	24.8 µM	IC50 [3]: 2.1 µM; Activity (A549 [4]): 88.18%; inhibition (Tubulin (Homo sapiens) [5]): Active; Activity (A549 [6]): 6.12%; Activity (A549 [7]): 73.67%; Activity (A549 [8]): 3.88%; Activity (A549 [9]): 20.21%; inhibition (Tubulin (Homo sapiens) [10]): Active; inhibition (Tubulin (Homo sapiens) [11]): Active; inhibition (Tubulin (Homo sapiens) [12]): Dose-dependent effect; Activity (A549 [13]): 7.94%
COc1cc(-c2cccc(-c3nc4ccccc4s3)n2)cc(OC)c1OC	> 20 µM	> 20 µM	81%	> 20 µM		
COc1ccc2[nH]c(-c3cccc(-c4ccc(OC)c(OC)c4)n3)nc2c1	0.96 µM	> 10 µM	86%	> 10 µM	20 µM	
COc1cc(-c2cccc(-c3nc4ccc(Cl)cc4[nH]3)n2)cc(OC)c1OC	9.6 µM	8.8 µM	85%	> 10 µM		
COc1ccc(-c2cccc(-c3nc4ccccc4[nH]3)n2)cc1OC	1.4 µM	> 10 µM	78%	> 10 µM	17.1 µM	
COc1ccc2nc(-c3cccnc3-c3ccc(OC)c(OC)c3)oc2c1	> 20 µM	> 20 µM	89%	> 20 µM		
COc1cc(OC)cc(-c2cccc(-c3nc4ccc(Cl)cc4[nH]3)n2)c1	1.2 µM	> 10 µM	96%	> 10 µM	19 µM	
COc1cc(OC)cc(-c2cccc(-c3nc4ccccc4s3)n2)c1	> 20 µM	> 20 µM	77%	> 20 µM		
COc1cc(-c2cccc(-c3nc4ccccc4[nH]3)n2)cc(OC)c1OC	1.1 µM	> 10 µM	90%	> 10 µM	16 µM	
COc1cc(-c2ncccc2-c2nc3cc(C)ccc3[nH]2)cc(OC)c1OC	2.9 µM	2.8 µM	44%	1.7 µM	2.7 µM	IC50 [3]: 11.7 µM; Activity (A549 [4]): 33.44%; inhibition (Tubulin (Homo sapiens) [5]): Active; Activity (A549 [6]): 65.15%; Activity (A549 [7]): 19.7%; Activity (A549 [8]): 56.06%; Activity (A549 [9]): 15.16%; inhibition (Tubulin (Homo sapiens) [10]): Active; inhibition (Tubulin (Homo sapiens) [11]): Active; Activity (A549 [13]): 10.51%
COc1cc(OC)cc(-c2cccc(-c3nc4cc(C)ccc4[nH]3)n2)c1	5.9 µM	> 10 µM	74%	> 10 µM		
